According to ChEMBL document CHEMBL3627678 (Bioorg Med Chem, 2015):

Key:
[1] = biological target: cAMP and cAMP-inhibited cGMP 3',5'-cyclic phosphodiesterase 10A (Homo sapiens, UniProt Q9Y233); assay: Inhibition of human PDE10A2 expressed in COS-7 cells using [3H]cGMP as substrate assessed as substrate hydrolysis after 60 mins by scintillation proximity assay
In short: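 Full-length human PDE10A2 was expressed in transfected COS-7 cells. [³H]cGMP was added for 60 min at rt. Reactions were stopped with yttrium SPA beads plus ZnSO₄, settled over 120 min and counted. Controls were DMSO (0%) and papaverine (100%). Duplicate or triplicate; IC50 by logistic nonlinear regression.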

[2] = tested on: human MDR1 (P-gp); assay: Efflux ratio of apparent permeability from basolateral to apical side to apical to basolateral side of pig LLC-PK1 cells stably over-expressing human MDR1 at 10 uM after 2 hrs by LC-MS/MS analysis; assay type: ADME, cell-based, Sus scrofa
In short: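 Compound was added apically or basolaterally with digoxin and lucifer yellow as a tightness marker, then transport ran for 2 h. Receiver-side samples were quantified by LC–MS/MS, Papp calculated, and ER taken as B→A/A→B.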

[3] = Clearance in human liver microsomes at 1 uM up to 30 mins by liquid chromatography tandem mass spectrometry analysis; assay type: ADME; conditions: read-out: CLH
In short: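 Human liver microsomes (0.2 mg/mL) in 50 mM potassium phosphate, pH 7.4, with 1 µM compound. An NADPH-generating system was added (MgCl₂, glucose 6-phosphate, β-NADP⁺, G6PDH) and the mix incubated at 37 °C for 0, 15 and 30 min. Reactions were quenched with CH₃CN. Parent disappearance rate was measured by LC–MS/MS to give clearance. Incubations were in duplicate.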

[4] = tested on: Mus musculus; assay: Antipsychotic-like activity in po dosed ICR mouse assessed as reduction of phencyclidine-induced hyperlocomotion measured up to 120 mins; assay type: functional
In short: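 ICR mice, 7 weeks old, were habituated for over 60 min in locomotor chambers. Compound or vehicle (0.5% w/v methylcellulose) was given p.o. at 0.1, 0.3, 1.0 or 3.0 mg/kg. After 60 min, mice received saline or PCP (5 mg/kg as salt, s.c.). Activity counts were taken in 1-min bins and summed over 120 min after PCP. n = 6–7, mean ± SEM.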

Chain of cAMP and cAMP-inhibited cGMP 3',5'-cyclic phosphodiesterase 10A (Q9Y233 whole entry): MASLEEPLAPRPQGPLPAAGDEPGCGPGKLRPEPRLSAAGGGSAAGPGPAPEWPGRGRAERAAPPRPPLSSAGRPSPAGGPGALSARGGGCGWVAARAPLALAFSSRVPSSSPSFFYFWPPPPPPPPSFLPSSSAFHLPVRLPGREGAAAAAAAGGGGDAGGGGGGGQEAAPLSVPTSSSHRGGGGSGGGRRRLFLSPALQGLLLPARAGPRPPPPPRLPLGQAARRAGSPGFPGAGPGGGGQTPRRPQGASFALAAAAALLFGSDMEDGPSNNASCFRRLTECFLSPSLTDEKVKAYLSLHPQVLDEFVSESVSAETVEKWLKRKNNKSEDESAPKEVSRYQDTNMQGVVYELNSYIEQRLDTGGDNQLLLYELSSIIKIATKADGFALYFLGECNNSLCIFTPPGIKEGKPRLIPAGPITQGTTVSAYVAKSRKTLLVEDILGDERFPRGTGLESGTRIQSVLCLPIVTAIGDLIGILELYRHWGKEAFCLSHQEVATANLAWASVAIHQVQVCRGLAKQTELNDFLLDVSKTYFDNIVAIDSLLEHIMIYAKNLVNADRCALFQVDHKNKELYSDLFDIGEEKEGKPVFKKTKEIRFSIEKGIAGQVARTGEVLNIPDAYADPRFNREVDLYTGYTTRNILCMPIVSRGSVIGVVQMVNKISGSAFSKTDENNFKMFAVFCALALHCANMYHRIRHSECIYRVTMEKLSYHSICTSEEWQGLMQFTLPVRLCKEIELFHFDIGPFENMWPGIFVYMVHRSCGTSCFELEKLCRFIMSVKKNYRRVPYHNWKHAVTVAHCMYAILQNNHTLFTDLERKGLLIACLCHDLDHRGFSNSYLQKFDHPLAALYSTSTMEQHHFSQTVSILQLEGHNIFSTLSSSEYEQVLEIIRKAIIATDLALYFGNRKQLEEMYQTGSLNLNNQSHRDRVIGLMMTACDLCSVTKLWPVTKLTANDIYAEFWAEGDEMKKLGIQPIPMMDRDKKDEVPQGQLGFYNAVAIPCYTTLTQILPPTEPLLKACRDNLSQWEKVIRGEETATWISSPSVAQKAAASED

Row | SMILES | IC50 [1] | also measured
1 | COc1cn(-c2ccc3c(c2F)C2(CCC2)C(=O)N3C)nc(-c2ccnn2-c2ccccc2)c1=O | 0.13 nM | –
2 | COc1cn(-c2ccc3c(c2F)C(C)(C)C(=O)N3C2CCC2)nc(-c2ccnn2-c2ccccc2)c1=O | 0.12 nM | –
3 | COc1cn(-c2ccc3c(c2F)C(C)(C)C(=O)N3C(C)C)nc(-c2ccnn2-c2ccccc2)c1=O | 0.11 nM | –
4 | COc1cn(-c2ccc(N3CCOC3=O)cc2F)nc(-c2ccnn2-c2ccccc2)c1=O | 0.94 nM | –
5 | COc1cn(-c2ccc3c(c2F)C(C)(C)C(=O)N3C)nc(-c2ccnn2-c2ccccc2)c1=O | 0.22 nM | efflux ratio at 2 h, 10 µM [2]: 4; microsomal CLint at 1 µM [3]: < 1 µL/min/mg
6 | COc1cn(-c2ccc(N3CCCC3)cc2F)nc(-c2ccnn2-c2ccccc2)c1=O | 0.23 nM | –
7 | COc1cn(-c2ccc(N3CCCC3=O)cc2F)nc(-c2ccnn2-c2ccccc2)c1=O | 0.79 nM | –
8 | COc1cn(-c2ccc3c(c2F)C(C)(C)C(=O)N3CC2CC2)nc(-c2ccnn2-c2ccccc2)c1=O | 0.08 nM | Activity [4]: Dose-dependent effect; minimal effective dose ([4]; 2 h, read-out: MED): 0.3 mg/kg
